We go through two compounds from ChEMBL document CHEMBL3351868, “Structure-affinity relationships and pharmacological characterization of new alkyl-resorcinol cannabinoid receptor ligands: Identification of a dual cannabinoid receptor/TRPA1 channel agonist” (Bioorg Med Chem, 2014).

In one data set the test system is COS-7. The data set is described as follows: Inhibition of MGL in African green monkey COS7 cells cytosolic fraction assessed as reduction in 2-arachidonoyl-[3H]-glycerol hydrolysis at 1 uM by scintillation counting method. The settings on record: Chlorocebus aethiops. Format: cell-based.
For data set [1], the system named is Mus musculus. The data set is described as follows: Antinociceptive activity in Swiss-Webster mouse assessed as reduction in second phase of formalin-induced nociceptive behavior at 4 mg/kg, ip after 40 mins. Type of data set: functional, organism-based. On the set-up: dose 4 mg/kg. In a few lines: (§1)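 Mice received compound or vehicle (0.9% NaCl) i.p. 10 min before formalin (1.25%) injected subcutaneously into the hind paw. Lifting, favouring, licking, shaking and flinching were scored blind as total duration per 5-min bin over 60 min. 8-10 animals per group; one-way ANOVA with Bonferroni test.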

Data set [2] deals with Mus musculus. Briefly: Antinociceptive activity in Swiss-Webster mouse assessed as reduction in second phase of formalin-induced nociceptive behavior at 3 and 4 mg/kg, ip. On the set-up: dose 4 mg/kg. Format: functional, organism-based. In short, it runs like this:
as §1

Data set [3] addresses T1, Cannabinoid receptor 2 (Homo sapiens, UniProt P34972). Briefly: Displacement of [3H]CP-55,940 from human recombinant CB2 receptor expressed in HEK293 cell membranes. (In general: In a radioligand displacement assay an active substance lowers the binding of a labelled ligand.)
In data set [4] the target is Transient receptor potential cation channel subfamily A member 1 (Rattus norvegicus) (UniProt Q6RI86). Briefly: Agonist activity at rat recombinant TRPA1 expressed in HEK293 cells assessed as increase in intracellular calcium level by fluorescence assay relative to isothiocyanate. Type of data set: cell-based. In a few lines: (§2)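 HEK293 cells stably expressing rat TRPA1 were loaded with Fluo-4-AM (4 µM, 1 h, room temperature). Cells stirred in Tyrode's buffer pH 7.4; [Ca2+]i fluorescence read at ex 488/em 516 nm, 25 °C. Wild-type HEK293 response subtracted. Efficacy as percent of 100 µM allyl isothiocyanate. EC50 from sigmoidal fit, n=3.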
In general terms: Calcium assays in cells follow changes in intracellular calcium, usually with a dye or a luminescent sensor.

Data set [5] is described as follows: Cytotoxicity against mouse NIH/3T3 cells after 24 hrs by neutral red assay. Format: cell-based. The settings on record: NIH3T3, 24 h. In a few lines:
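NIH3T3 mouse fibroblasts in DMEM with 10% FCS were seeded and after 24 h exposed to compound in DMSO (5-200 µM, six replicates) for 24 h. Viability measured by neutral red uptake (3 h dye incubation, then acetic acid/ethanol extraction). IC50 derived.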

In data set [6] the target is T2, Cannabinoid receptor 1 (Homo sapiens, UniProt P21554). The data set is described as follows: Agonist activity at human recombinant CB1 receptor expressed in CHO cell membranes assessed as stimulation of [35S]GTPgammaS binding relative to basal level. Format: functional. In short, it runs like this:
(§3)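 Membranes from CHO cells stably expressing human CB1 or CB2, 50 µg protein per well, in Tris buffer with 100 mM NaCl, 5 mM MgCl2, 1 mM DTT, 1 mM EDTA, 0.1% BSA, pH 7.4. Incubated 60 min at 30°C with 0.1 nM [35S]GTPγS, 30 µM GDP and compound in DMSO. Nonspecific binding defined with 30 µM GTPγS. Filtration and scintillation counting. Percent change relative to DMSO control, n=6. EC50/Emax from sigmoidal fit.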
Background: Binding of GTPγS marks nucleotide exchange on a G protein.

Data set [7] addresses T3, Transient receptor potential cation channel subfamily A member 1 (Rattus norvegicus, UniProt Q6RI86). The data set is described as follows: Antagonist activity at rat recombinant TRPA1 expressed in HEK293 cells assessed as reduction in isothiocynate-induced increase in intracellular calcium response by fluorescence assay. Type of data set: cell-based. In a few lines: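 Rat TRPA1-HEK293 cells loaded with Fluo-4 in Tyrode's buffer pH 7.4, 25 °C. Compound given as a 5 min pre-incubation before 100 µM allyl isothiocyanate. IC50 for half-maximal inhibition of the agonist-evoked [Ca2+]i rise, n=3.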

Data set [8] deals with T1, Cannabinoid receptor 2. Briefly: Agonist activity at human recombinant CB2 receptor expressed in CHO cell membranes assessed as stimulation of [35S]GTPgammaS binding relative to basal level. Type of data set: functional. In a few lines: as §3
The target in data set [9] is T2, Cannabinoid receptor 1. Briefly: Agonist activity at human recombinant CB1 receptor expressed in CHO cell membranes by [35S]GTPgammaS binding assay. Format: functional. In short, it runs like this:
as §3

Data set [10] addresses T4, Transient receptor potential cation channel subfamily V member 1 (Homo sapiens, UniProt Q8NER1). Briefly: Agonist activity at human recombinant TRPV1 expressed in HEK293 cells assessed as increase in intracellular calcium level by fluorescence assay relative to ionomycin. Format: cell-based. In a few lines:
(§4)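 HEK293 cells stably expressing human TRPV1 were loaded with Fluo-4-AM (4 µM, 1 h, room temperature). Cells stirred in Tyrode's buffer pH 7.4; fluorescence read at ex 488/em 516 nm, 25 °C. Wild-type HEK293 response subtracted. Efficacy as percent of 4 µM ionomycin. EC50 from sigmoidal fit, n=3.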

For data set [11], the species on record is Homo sapiens. The data set is described as follows: Selectivity index, ratio of Ki for human recombinant CB2 receptor to Ki for human recombinant CB1 receptor.
For data set [12], the target named is T1, Cannabinoid receptor 2. Briefly: Agonist activity at human recombinant CB2 receptor expressed in CHO cell membranes by [35S]GTPgammaS binding assay. Type of data set: functional. In a few lines: as §3
Data set [13] addresses T2, Cannabinoid receptor 1. Briefly: Displacement of [3H]CP-55,940 from human recombinant CB1 receptor expressed in HEK293 cell membranes.
The target of data set [14] is T4, Transient receptor potential cation channel subfamily V member 1. Briefly: Agonist activity at human recombinant TRPV1 expressed in HEK293 cells assessed as increase in intracellular calcium level by fluorescence assay. Type of data set: cell-based. In short, it runs like this:
as §4

Data set [15] shares this target. The data set is described as follows: Antagonist activity against human recombinant TRPV1 expressed in HEK293 cells assessed as reduction in capsaicin-induced intracellular calcium response pre-incubated 5 mins before capsaicin addition by fluorescence assay. Format: cell-based. In a few lines: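 Human TRPV1-HEK293 cells loaded with Fluo-4 in Tyrode's buffer pH 7.4, 25 °C. Compound added 5 min before 0.1 µM capsaicin. IC50 taken as half-maximal inhibition of the capsaicin-induced [Ca2+]i rise, n=3.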

Data set [16] relates to Mus musculus. The data set is described as follows: Toxicity in Swiss-Webster mouse formalin-induced pain model assessed as induction of abdominal writhing at >4 mg/kg, ip. Type of data set: organism-based, Abdomen. Conditions: in vivo. In a few lines:
as §1

The species entered for data set [17] is Homo sapiens. Briefly: Selectivity index, ratio of Ki for human recombinant CB1 receptor to Ki for human recombinant CB2 receptor.
In data set [18] the target is T3, Transient receptor potential cation channel subfamily A member 1. Briefly: Agonist activity at rat recombinant TRPA1 expressed in HEK293 cells assessed as increase in intracellular calcium level by fluorescence assay. Format: cell-based. In a few lines:
as §2

The source made the active and inactive calls. The rule behind the calls is not given here.

T4 sequence (Q8NER1 whole entry): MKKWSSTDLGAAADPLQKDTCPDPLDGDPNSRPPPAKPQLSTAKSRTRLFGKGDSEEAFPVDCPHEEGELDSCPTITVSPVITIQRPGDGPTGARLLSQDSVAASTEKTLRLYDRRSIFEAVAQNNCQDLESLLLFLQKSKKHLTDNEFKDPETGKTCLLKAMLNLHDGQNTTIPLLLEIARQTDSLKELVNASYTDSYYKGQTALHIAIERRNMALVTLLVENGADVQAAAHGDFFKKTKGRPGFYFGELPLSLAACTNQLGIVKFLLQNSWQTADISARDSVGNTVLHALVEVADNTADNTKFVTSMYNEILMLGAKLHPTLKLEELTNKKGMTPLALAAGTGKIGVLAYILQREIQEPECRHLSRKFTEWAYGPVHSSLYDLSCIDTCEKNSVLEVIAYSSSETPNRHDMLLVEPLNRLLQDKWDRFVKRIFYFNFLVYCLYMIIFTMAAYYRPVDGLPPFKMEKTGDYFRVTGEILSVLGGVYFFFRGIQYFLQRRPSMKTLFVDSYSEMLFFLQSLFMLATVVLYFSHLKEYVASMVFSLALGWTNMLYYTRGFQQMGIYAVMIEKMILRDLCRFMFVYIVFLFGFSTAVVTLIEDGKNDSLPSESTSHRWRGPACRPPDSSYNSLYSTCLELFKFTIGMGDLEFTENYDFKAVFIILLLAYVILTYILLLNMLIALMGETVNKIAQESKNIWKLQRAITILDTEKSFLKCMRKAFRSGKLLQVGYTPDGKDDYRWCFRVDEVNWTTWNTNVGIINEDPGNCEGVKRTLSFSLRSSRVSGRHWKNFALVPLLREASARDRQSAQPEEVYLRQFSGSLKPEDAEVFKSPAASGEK
T1 sequence (P34972 whole entry): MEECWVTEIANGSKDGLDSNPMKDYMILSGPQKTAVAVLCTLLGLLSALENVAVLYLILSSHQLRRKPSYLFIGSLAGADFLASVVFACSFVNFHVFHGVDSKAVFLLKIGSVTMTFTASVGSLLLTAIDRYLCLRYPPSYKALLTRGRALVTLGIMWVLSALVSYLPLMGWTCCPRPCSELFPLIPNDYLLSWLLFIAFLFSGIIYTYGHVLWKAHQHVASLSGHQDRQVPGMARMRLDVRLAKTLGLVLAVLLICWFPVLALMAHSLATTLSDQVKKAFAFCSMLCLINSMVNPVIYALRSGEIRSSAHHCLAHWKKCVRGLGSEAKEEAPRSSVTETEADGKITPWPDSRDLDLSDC
T2 sequence (P21554 whole entry): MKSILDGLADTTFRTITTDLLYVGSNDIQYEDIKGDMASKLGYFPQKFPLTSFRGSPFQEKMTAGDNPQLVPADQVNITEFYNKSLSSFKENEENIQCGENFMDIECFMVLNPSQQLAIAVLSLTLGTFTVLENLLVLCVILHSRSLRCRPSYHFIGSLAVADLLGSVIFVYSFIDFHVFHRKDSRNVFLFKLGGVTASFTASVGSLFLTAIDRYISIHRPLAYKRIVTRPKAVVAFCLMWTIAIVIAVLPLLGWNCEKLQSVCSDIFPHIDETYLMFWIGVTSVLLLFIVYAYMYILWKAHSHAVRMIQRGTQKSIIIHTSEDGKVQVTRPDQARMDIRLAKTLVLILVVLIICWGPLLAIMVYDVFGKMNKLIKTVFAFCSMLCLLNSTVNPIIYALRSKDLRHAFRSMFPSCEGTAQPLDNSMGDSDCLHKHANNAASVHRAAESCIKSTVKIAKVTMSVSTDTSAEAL
T3 sequence (Q6RI86 whole entry): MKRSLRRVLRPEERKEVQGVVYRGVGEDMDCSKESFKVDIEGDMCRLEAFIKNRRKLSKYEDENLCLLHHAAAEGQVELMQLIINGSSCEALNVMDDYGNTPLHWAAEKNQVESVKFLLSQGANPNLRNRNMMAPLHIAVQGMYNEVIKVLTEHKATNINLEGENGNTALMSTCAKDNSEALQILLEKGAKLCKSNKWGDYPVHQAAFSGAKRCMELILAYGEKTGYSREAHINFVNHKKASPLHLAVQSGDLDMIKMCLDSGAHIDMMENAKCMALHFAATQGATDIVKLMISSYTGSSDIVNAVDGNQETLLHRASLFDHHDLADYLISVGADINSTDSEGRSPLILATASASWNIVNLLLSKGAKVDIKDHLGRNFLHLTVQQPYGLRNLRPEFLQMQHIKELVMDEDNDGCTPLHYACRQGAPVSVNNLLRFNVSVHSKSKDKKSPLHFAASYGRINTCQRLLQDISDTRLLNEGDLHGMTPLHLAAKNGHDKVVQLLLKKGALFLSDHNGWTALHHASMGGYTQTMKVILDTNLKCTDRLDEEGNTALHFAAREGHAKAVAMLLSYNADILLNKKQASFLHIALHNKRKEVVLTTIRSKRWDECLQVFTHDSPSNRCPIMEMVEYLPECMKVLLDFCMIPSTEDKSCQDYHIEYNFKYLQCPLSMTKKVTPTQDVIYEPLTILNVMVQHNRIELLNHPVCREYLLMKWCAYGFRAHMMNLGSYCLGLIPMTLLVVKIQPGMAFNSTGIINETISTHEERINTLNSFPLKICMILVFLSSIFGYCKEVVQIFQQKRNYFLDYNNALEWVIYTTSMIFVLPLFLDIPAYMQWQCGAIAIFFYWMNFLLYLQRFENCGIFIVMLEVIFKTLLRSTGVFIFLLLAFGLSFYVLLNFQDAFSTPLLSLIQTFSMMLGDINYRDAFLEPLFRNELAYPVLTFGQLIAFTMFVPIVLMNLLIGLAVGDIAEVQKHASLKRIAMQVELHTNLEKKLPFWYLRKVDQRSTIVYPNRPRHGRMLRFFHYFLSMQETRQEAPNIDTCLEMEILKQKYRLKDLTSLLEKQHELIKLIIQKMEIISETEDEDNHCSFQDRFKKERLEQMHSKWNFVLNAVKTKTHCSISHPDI
Sequence of Transient receptor potential cation channel subfamily A member 1 (Rattus norvegicus) (Q6RI86 whole entry): as above

Take `CCCCCCCCCCC[C@@H](C[C@@H]1OC(=O)[C@H]1CCCCCC)OC(=O)CNC=O`: in the data set with COS-7, the Imax amounted to 60%.
The Ki is a measure of affinity in units of concentration, obtained from inhibition or displacement. One may read the IC50 as the concentration at which inhibition is half-maximal. What is called Emax is the size of the effect at its maximum, as opposed to the concentration needed. Usually EC50 stands for the concentration giving half of the maximal effect. With `C=CCNC(=O)CCCCCCCOc1cc(O)cc(C(C)(C)CCCCCC)c1`, the outcome in the data set with Mus musculus [1] and in the data set with Mus musculus [2] was Active. Further, the Ki at Cannabinoid receptor 2 [3] is 7.36 nM; on Cannabinoid receptor 1 [13], 7.22 nM. For the same compound, the Efficacy in data set [4] came to 51.3%; in [10], 18.6%. The IC50 is 188 µM in [5], 7.4 µM in [7] and 23.9 µM in data set [15]. The values for the Emax on Cannabinoid receptor 1 [6] and on Cannabinoid receptor 2 [8] were 60.6% and 13.4%, respectively. Also, the EC50 came to 138 nM on Cannabinoid receptor 1 [9], 44.7 nM at Cannabinoid receptor 2 [12], 6.9 µM in data set [14] and 2700 nM in [18]. The Ratio Ki in the data set filed under Homo sapiens [11] is 1.02; in the data set listed under Homo sapiens [17], 0.98. In addition, in the data set with Mus musculus [16], the Activity result is on record as “Toxic”.
